This passage reports IC50, CL and Microsomal clearance results from ChEMBL document CHEMBL3352689 (J Med Chem, 2014).

One series addresses Collagenase 3 (Homo sapiens, UniProt P45452). The series can be described thus: Inhibition of human recombinant MMP13 using Cy3-PLGLK(Cy5Q)AR-NH2 as substrate after 40 mins by spectrofluorimetry.
For another series, the system named is Rattus norvegicus. The series can be described thus: Intrinsic clearance in iv dosed rat. It counts as ADME, organism-based. The note with it: in vivo.
Another series relates to Liver microsome. Description: Metabolic stability in rat liver microsomes. The format is ADME. The gist of the method: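 The free acid was incubated with hepatic microsomes of each species. Stability is reported as clearance in μL/min/mg microsomal protein.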
(In general: Liver microsomes are vesicles of endoplasmic reticulum, rich in cytochrome P450 enzymes.)

Broadly, the IC50 is the point on the concentration scale where inhibition reaches its midpoint. Turning to `COc1cccc(CNC(=O)c2nc3cccc(OCCC4CCCCC4)c3c(=O)[nH]2)c1`, the IC50 at Collagenase 3 amounted to 0.99 nM. Consider `COc1cccc(CNC(=O)c2nc3cccc(C#N)c3c(=O)[nH]2)c1`, for which, on Collagenase 3, the IC50 stood at 8.6 nM. Still for that read-out and setting: as for `COc1cccc(CNC(=O)c2nc3cccc(NCCc4ccccc4)c3c(=O)[nH]2)c1`, the figure is 4.3 nM; as for `COc1cccc(CNC(=O)c2nc3cccc(OCCCc4ccccc4)c3c(=O)[nH]2)c1`, 0.52 nM.

As to `COc1cccc(CNC(=O)c2nc3ccc(C#N)cc3c(=O)[nH]2)c1`, the IC50 at Collagenase 3 stood at 6.3 nM.

In the case of `COc1cccc(CNC(=O)c2nc3cccc(CC(=O)Nc4ccccc4)c3c(=O)[nH]2)c1`, the 50% inhibitory concentration (IC50) at Collagenase 3 was found to be 0.16 nM. For `COc1cccc(CNC(=O)c2nc3ccc(F)c(OCCc4ccc(F)cc4)c3c(=O)[nH]2)c1`, the CL in the series with Rattus norvegicus was 1.7 L/h/kg. For the same compound, the IC50 at Collagenase 3 worked out at 0.15 nM. The compound also registered a Microsomal clearance in the series with Liver microsome of 180 µL/min/mg.

`COc1cccc(CNC(=O)c2nc3cccc(F)c3c(=O)[nH]2)c1`: the IC50 on Collagenase 3 is 5 nM. On the same count and under the same terms, as for `COc1cccc(CNC(=O)c2nc3cccc(-c4ccccc4)c3c(=O)[nH]2)c1`, the figure is 2.2 nM. For the compound `COc1cccc(CNC(=O)c2nc3c(OC)cccc3c(=O)[nH]2)c1`, the IC50 at Collagenase 3 is greater than 10000 nM.

Take `CCOc1ccc2nc(C(=O)NCc3cccc(OC)c3)[nH]c(=O)c2c1`: the IC50 at Collagenase 3 came to 2.4 nM. On to `COc1cccc(CNC(=O)c2nc3cccc(OCCN4CCCCC4)c3c(=O)[nH]2)c1`, for which, on Collagenase 3, the 50% inhibitory concentration (IC50) turned out to be 34 nM.

Consider `COc1cccc(CNC(=O)c2nc3cccc(CN(C)Cc4ccccc4)c3c(=O)[nH]2)c1`, for which the IC50 on Collagenase 3 amounted to 16 nM. Take `COc1cccc(CNC(=O)c2nc3ccc(OC)cc3c(=O)[nH]2)c1`: the IC50 at Collagenase 3 is 4 nM. Same read-out and setting: in the case of `COc1cccc(CNC(=O)c2nc3cccc(COCc4ccccc4)c3c(=O)[nH]2)c1` it was 1.7 nM. On the same count and under the same terms, as for `COc1cccc(CNC(=O)c2nc3cccc(OC)c3c(=O)[nH]2)c1`, the figure is 25 nM; as for `COc1cccc(CNC(=O)c2nc3cccc(Oc4ccccc4)c3c(=O)[nH]2)c1`, 0.53 nM.

With `COc1cccc(CNC(=O)c2nc3cccc(SCCc4ccccc4)c3c(=O)[nH]2)c1`, the IC50 at Collagenase 3 was 9.7 nM. Same read-out and setting: as for `COc1cccc(CNC(=O)c2nc3cccc(OCc4ccccc4)c3c(=O)[nH]2)c1`, the figure is 0.31 nM; as for `COc1cccc(CNC(=O)c2nc3ccc(F)cc3c(=O)[nH]2)c1`, 11 nM. The same measure, in the same setting: as for `COc1cccc(CNC(=O)c2nc3ccc(SC)cc3c(=O)[nH]2)c1`, the figure is 1.8 nM.

On to `COc1cccc(CNC(=O)c2nc3cc(OC)ccc3c(=O)[nH]2)c1`, for which the IC50 at Collagenase 3 was 2200 nM. In turn, `COc1cccc(CNC(=O)c2nc3cccc(OCCc4ccccc4)c3c(=O)[nH]2)c1` displayed a CL in the series on Rattus norvegicus of 1.7 L/h/kg. In addition, at Collagenase 3, the IC50 came out at 0.69 nM. The same compound returned a Microsomal clearance in the series with Liver microsome of 170 µL/min/mg. For the compound `COc1cccc(CNC(=O)c2nc3cccc(CCCc4ccccc4)c3c(=O)[nH]2)c1`, the IC50 at Collagenase 3 is 2.9 nM. Still for that read-out and setting: as for `COc1cccc(CNC(=O)c2nc3cccc(OCCOCc4ccccc4)c3c(=O)[nH]2)c1`, the figure is 1.6 nM. As for `COc1cccc(CNC(=O)c2nc3ccc(C(F)(F)F)cc3c(=O)[nH]2)c1`, the IC50 on Collagenase 3 is 97 nM. As for `COc1cccc(CNC(=O)c2nc3ccc(F)c(OCCc4ccc(N)cc4)c3c(=O)[nH]2)c1`, the CL with Rattus norvegicus worked out at 14 L/h/kg. Also, the IC50 on Collagenase 3 is 0.03 nM. In the series on Liver microsome, the Microsomal clearance was determined as 140 µL/min/mg. Take `COc1cccc(CNC(=O)c2nc3ccc(OCc4ccccc4)cc3c(=O)[nH]2)c1`: the IC50 at Collagenase 3 worked out at 110 nM. The same measure, in the same setting: as for `COc1cccc(CNC(=O)c2nc3ccc(S(C)(=O)=O)cc3c(=O)[nH]2)c1`, the figure is 23 nM; as for `COc1cccc(CNC(=O)c2nc3ccc(-c4ccccc4)cc3c(=O)[nH]2)c1`, 9.8 nM. Consider `COc1cccc(CNC(=O)c2nc3ccc(OC(F)(F)F)cc3c(=O)[nH]2)c1`, for which, on Collagenase 3, the IC50 turned out to be 27 nM. The compound `COc1cccc(CNC(=O)c2nc3ccc(F)c(OCCc4ccccc4)c3c(=O)[nH]2)c1` returned a CL in the series on Rattus norvegicus of 1 L/h/kg. On Collagenase 3, the IC50 was determined as 0.04 nM. The compound also had a Microsomal clearance in the series with Liver microsome of 150 µL/min/mg.
